Data reported in ChEMBL document CHEMBL4130563, “Structure-Based Design and Synthesis of New Estrane-Pyridine Derivatives as Cytochrome P450 (CYP) 1B1 Inhibitors” (ACS Med Chem Lett, 2017).

Experiments:
CYP1B1 [1] = target: T1, CYP1B1 (Homo sapiens, UniProt Q16678); assay: Inhibition of recombinant human CYP1B1 expressed in supersomes coexpressing P450 reductase at 0.3 uM using 7-ethyl-O-resorufin as substrate after 45 mins in presence of NADPH by fluorescence assay relative to control; conditions: probe 7-ethyl-O-resorufin
T1 sequence (Q16678 whole entry): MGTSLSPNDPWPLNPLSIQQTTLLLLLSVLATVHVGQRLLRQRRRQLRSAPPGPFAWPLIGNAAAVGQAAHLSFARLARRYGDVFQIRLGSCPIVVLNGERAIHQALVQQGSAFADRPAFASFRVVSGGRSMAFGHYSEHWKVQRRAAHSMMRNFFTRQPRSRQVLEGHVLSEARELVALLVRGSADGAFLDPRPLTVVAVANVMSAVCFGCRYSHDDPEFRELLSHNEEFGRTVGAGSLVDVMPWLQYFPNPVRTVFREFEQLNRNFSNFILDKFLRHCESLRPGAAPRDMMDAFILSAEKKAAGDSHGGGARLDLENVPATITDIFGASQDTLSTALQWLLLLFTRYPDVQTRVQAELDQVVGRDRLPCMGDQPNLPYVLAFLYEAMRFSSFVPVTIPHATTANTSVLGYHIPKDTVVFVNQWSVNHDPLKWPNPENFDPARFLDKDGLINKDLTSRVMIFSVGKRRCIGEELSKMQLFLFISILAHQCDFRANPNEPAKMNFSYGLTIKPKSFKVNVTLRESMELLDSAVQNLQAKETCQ

Cytochrome P450 1B1 = target: T2, Cytochrome P450 1B1 (Homo sapiens, UniProt Q16678); assay: Inhibition of recombinant human CYP1B1 expressed in supersomes coexpressing P450 reductase using 7-ethyl-O-resorufin as substrate after 45 mins in presence of NADPH by fluorescence assay
T2 sequence (Q16678 whole entry): T1 sequence (Q16678 whole entry)

CYP1B1 [2] = target: T1, CYP1B1; assay: Potency index, ratio of alpha-naphthoflavone IC50 to compound IC50 for inhibition of recombinant human CYP1B1 expressed in supersomes coexpressing P450 reductase; conditions: read-out: Ratio IC50
Method in brief: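 EROD assay on recombinant human CYP1B1 with NADPH as cofactor. Resorufin ethyl ether is the substrate, and conversion to resorufin is read by fluorescence.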

[3] = Drug uptake in rat plasma at 2 mg/kg, sc administered as single dose measured at 2 hrs post dose by LC-MS analysis; type: ADME, organism-based
Method in brief: (§1)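 Rats given one subcutaneous injection of the 17β-alcohol parent at 2.0 mg/kg (0.66 mg in PG:DMSO 92:8). Plasma levels of the parent and of its 17-keto metabolite were followed over time. AUC (ng.h/mL) was calculated for each species and for the two combined.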

[4] = Drug metabolism in rat plasma assessed as 2-(3-pyridinyl)-3-hydroxy-estra-1,3,5(10)-trien-17-one formation at 2 mg/kg, sc administered as single dose measured at 2 hrs post dose by LC-MS analysis; type: ADME, organism-based; conditions: in vivo; method in brief: as §1
[5] = AUC (0 to 24 hrs) in rat plasma at 2 mg/kg, sc administered as single dose measured at 2 hrs post dose by LC-MS analysis; type: ADME, organism-based; design: time < 24 hr, dose 2 mg/kg, route subcutaneous; method in brief: as §1
Rattus norvegicus = assay: AUC (0 to 24 hrs) in rat plasma assessed as 2-(3-pyridinyl)-3-hydroxy-estra-1,3,5(10)-trien-17-one level at 2 mg/kg, sc administered as single dose measured at 2 hrs post dose by LC-MS analysis; type: ADME, organism-based; design: dose 2 mg/kg, time < 24 hr, route subcutaneous; conditions: in vivo; method in brief: as §1

Compound | inhibition at 0.75 h, 0.3 µM (CYP1B1 [1]) | also measured
C[C@]12CC[C@@H]3c4ccc(S)cc4CC[C@H]3[C@@H]1CCC2=O | 13.3% | 
C[C@]12CC[C@@H]3c4ccc(-c5cccnc5)cc4CC[C@H]3[C@@H]1CC[C@@H]2O | 19.6% | 
C[C@]12CC[C@@H]3c4ccc(O)c(-c5ccncc5)c4CC[C@H]3[C@@H]1CC[C@@H]2O | 20.9% | 
C[C@]12CC[C@@H]3c4cc(-c5cccnc5)c(O)cc4CC[C@H]3[C@@H]1CC[C@@H]2O | 85.4% | IC50 (Cytochrome P450 1B1): 11 nM; selectivity ratio (CYP1B1 [2]): 7.5; concentration at 2 h [3]: 4 ng/mL; Drug metabolism [4]: 7 ng/mL; AUC(0-t) at 24 h [5]: 12.8 ng·h/mL; AUC (Rattus norvegicus): 33.2 ng·h/mL
C[C@]12CC[C@@H]3c4ccc(-c5cccnc5)cc4CC[C@H]3[C@@H]1CCC2=O | 28.2% | 
C[C@]12CC[C@@H]3c4ccc(O)c(-c5cccnc5)c4CC[C@H]3[C@@H]1CCC2=O | 14% | 
C[C@]12CC[C@@H]3c4cc(-c5cccnc5)c(O)cc4CC[C@H]3[C@@H]1CCC2=O | 37.8% | IC50 (Cytochrome P450 1B1): 63 nM
C[C@]12CC[C@@H]3c4ccc(-c5ccncc5)cc4CC[C@H]3[C@@H]1CCC2=O | 6.1% | 
C[C@]12CC[C@@H]3c4ccc(O)c(-c5ccncc5)c4CC[C@H]3[C@@H]1CCC2=O | 16.9% | 
C[C@]12CC[C@@H]3c4ccc(O)c(-c5cccnc5)c4CC[C@H]3[C@@H]1CC[C@@H]2O | 28.9% | 
C[C@]12CC[C@@H]3c4cc(-c5ccncc5)c(O)cc4CC[C@H]3[C@@H]1CC[C@@H]2O | 87.4% | IC50 (Cytochrome P450 1B1): 32 nM; selectivity ratio (CYP1B1 [2]): 2.5
C[C@]12CC[C@@H]3c4cc(-c5ccncc5)c(O)cc4CC[C@H]3[C@@H]1CCC2=O | 21.3% | IC50 (Cytochrome P450 1B1): 120 nM
C[C@]12CC[C@@H]3c4ccc(-c5ccncc5)cc4CC[C@H]3[C@@H]1CC[C@@H]2O | 19.5% | 
O=c1cc(-c2ccccc2)oc2c1ccc1ccccc12 [ALPHA-NAPHTHOFLAVONE] | 94% | 
C[C@]12CC[C@@H]3c4ccc(O)cc4CC[C@H]3[C@@H]1CC[C@@H]2O [ESTRADIOL] | 12.4% | 
